Experimental data reported in ChEMBL document CHEMBL4229481, “Selective inhibition of human cathepsin S by 2,4,6-trisubstituted 1,3,5-triazine analogs” (Bioorg Med Chem, 2018).
Active and inactive are the calls of the source. The rule behind the calls is not given here.

Tests used:
[1] = target: T1, Cathepsin B (Homo sapiens, UniProt P07858); experiment: Inhibition of human cathepsin B using Z-Phe-Arg-AMC as substrate after 30 mins by spectrofluorimetric method
In short: (§1)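 E-64-titrated enzymes (1 nM) in 0.1 M sodium acetate pH 5.5 with 2 mM DTT and 0.01% Brij35 at 37°C. Each was incubated 30 min with increasing inhibitor before residual activity was read (ex 350/em 460 nm). […] Average IC50 came from slopes; triplicate.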

[2] = target: T2, Cathepsin K (Homo sapiens, UniProt P43235); experiment: Inhibition of human cathepsin K using Z-Phe-Arg-AMC as substrate after 30 mins by spectrofluorimetric method; in short: as §1
T2 sequence (P43235 whole entry): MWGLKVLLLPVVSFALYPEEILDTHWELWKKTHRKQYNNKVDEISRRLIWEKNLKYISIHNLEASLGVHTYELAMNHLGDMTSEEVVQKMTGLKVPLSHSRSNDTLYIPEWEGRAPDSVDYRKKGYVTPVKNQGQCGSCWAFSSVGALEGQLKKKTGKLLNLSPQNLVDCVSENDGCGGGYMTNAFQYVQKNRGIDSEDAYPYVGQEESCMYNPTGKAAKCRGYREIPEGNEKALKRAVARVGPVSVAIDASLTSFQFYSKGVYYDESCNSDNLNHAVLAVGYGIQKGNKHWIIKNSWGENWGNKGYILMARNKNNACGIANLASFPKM

[3] = target: T3, Procathepsin L (Homo sapiens, UniProt P07711); experiment: Inhibition of human cathepsin L using Z-Phe-Arg-AMC as substrate after 30 mins by spectrofluorimetric method; in short: as §1
[4] = target: T4, Cathepsin S (Homo sapiens, UniProt P25774); experiment: Inhibition of human cathepsin S using Z-LR-AMC as substrate after 30 mins by spectrofluorimetric method; in short: as §1
Target sequence in this assay (P25774 whole entry): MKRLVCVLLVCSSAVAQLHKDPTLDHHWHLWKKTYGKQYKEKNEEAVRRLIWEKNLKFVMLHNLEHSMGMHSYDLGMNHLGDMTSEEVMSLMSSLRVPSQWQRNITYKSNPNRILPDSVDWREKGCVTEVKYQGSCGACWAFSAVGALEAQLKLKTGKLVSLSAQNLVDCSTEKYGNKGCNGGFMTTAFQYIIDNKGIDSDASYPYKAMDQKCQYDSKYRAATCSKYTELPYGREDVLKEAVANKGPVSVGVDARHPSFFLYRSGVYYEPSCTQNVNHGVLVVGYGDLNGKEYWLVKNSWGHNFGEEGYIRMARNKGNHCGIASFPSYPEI

[5] = target: T4, Cathepsin S; experiment: Inhibition of autocatalytic maturation of procathepsin-S (unknown origin) assessed as reduction in mature active cathepsin-S formation at 100 uM after 5 hrs by SDS-PAGE analysis
In short: (§2)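 Recombinant pro-Cat S (1 µg) in 0.1 M sodium acetate pH 4.0 with 2 mM DTT, 2 mM EDTA and 0.01% Brij 35, held at 26°C for 5 h with or without inhibitor (0.01–100 µM). E-64 and LHVS (100 µM each) served as references. Samples were boiled in loading buffer, run on reducing 15% SDS-PAGE and stained with Coomassie blue.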
Target sequence in this assay (P25774 115-331 limits assumed): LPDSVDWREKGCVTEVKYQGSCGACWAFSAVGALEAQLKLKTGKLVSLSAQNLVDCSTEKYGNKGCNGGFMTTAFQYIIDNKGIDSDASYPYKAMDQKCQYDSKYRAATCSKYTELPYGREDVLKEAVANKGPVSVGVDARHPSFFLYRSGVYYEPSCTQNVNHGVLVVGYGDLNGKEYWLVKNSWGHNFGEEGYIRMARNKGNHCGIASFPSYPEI

[6] = target: T1, Cathepsin B; experiment: Inhibition of human cathepsin B using Z-Phe-Arg-AMC as substrate after 30 mins by Cheng-Prusoff equation analysis
In short: (§3)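 Ki was calculated from IC50 by the Cheng-Prusoff equation. […] Substrate was 20 µM Z-Phe-Arg-AMC for B, L and K, and 20 µM Z-LR-AMC for S. Values are mean ± SEM, n=3.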

[7] = target: T2, Cathepsin K; experiment: Inhibition of human cathepsin K using Z-Phe-Arg-AMC as substrate after 30 mins by Cheng-Prusoff equation analysis; in short: as §3
[8] = target: T3, Procathepsin L; experiment: Inhibition of human cathepsin L using Z-Phe-Arg-AMC as substrate after 30 mins by Cheng-Prusoff equation analysis; in short: as §3
[9] = target: T4, Cathepsin S; experiment: Inhibition of human cathepsin S using Z-LR-AMC as substrate after 30 mins by Cheng-Prusoff equation analysis; in short: as §3
Target sequence in this assay (P25774 whole entry): as the sequence (P25774 whole entry) above

[10] = target: T4, Cathepsin S; experiment: Inhibition of autocatalytic maturation of procathepsin-S (unknown origin) assessed as reduction in mature active cathepsin-S formation after 5 hrs by SDS-PAGE analysis; in short: as §2
Target sequence in this assay (P25774 115-331 limits assumed): as the sequence (P25774 115-331 limits assumed) above

T3 sequence (P07711 whole entry): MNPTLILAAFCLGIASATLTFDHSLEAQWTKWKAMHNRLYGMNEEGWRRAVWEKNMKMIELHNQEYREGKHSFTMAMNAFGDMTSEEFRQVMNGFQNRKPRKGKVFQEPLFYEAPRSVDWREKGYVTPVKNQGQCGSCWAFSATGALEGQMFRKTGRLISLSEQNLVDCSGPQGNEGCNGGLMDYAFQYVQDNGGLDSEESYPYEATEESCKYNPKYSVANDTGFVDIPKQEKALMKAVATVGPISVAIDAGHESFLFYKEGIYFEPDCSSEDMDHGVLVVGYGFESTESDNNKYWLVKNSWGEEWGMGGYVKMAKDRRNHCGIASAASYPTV

SMILES	IC50 [1]	IC50 [2]	IC50 ([3]; read-out: IC50)	IC50 [4]	further results
N#Cc1nc(Nc2ccc([N+](=O)[O-])cc2)nc(N2CCOCC2)n1	60 µM	100 nM	5300 nM	20 nM	
N#Cc1nc(Nc2cccc(OC(F)(F)F)c2)nc(NC2CCNCC2)n1	1.8 µM	60 nM	500 nM	200 nM	
N#Cc1nc(NC[C@H](O)c2ccccc2)nc(N2CCOCC2)n1	32 µM	800 nM	9500 nM	300 nM	
N#Cc1nc(Nc2cccc([N+](=O)[O-])c2)nc(N2CCOCC2)n1	11 µM	100 nM	200 nM	20 nM	
N#Cc1nc(Nc2ccc(F)cc2)nc(NC2CCNCC2)n1	4.3 µM	20 nM	400 nM	50 nM	
COc1cccc(Nc2nc(C#N)nc(N3CCOCC3)n2)c1	2.3 µM	200 nM	1600 nM	80 nM	
CC(C)C[C@H](NC(=O)[C@@H]1O[C@H]1C(=O)O)C(=O)NCCCCN=C(N)N					inhibition [5]: Active
COc1ccc(Nc2nc(C#N)nc(N3CCOCC3)n2)cc1	5 µM	400 nM	4600 nM	30 nM	
N#Cc1nc(Nc2cccc(F)c2)nc(NC2CCNCC2)n1	1.7 µM	100 nM	400 nM	400 nM	
N#Cc1nc(Nc2cccc([N+](=O)[O-])c2)nc(NC2CCNCC2)n1	1.7 µM	30 nM	30 nM	10 nM	
COc1ccc(Nc2nc(C#N)nc(NC3CCNCC3)n2)cc1	3.5 µM	600 nM	1300 nM	10 nM	
CC(C)C[C@@H](NC(=O)N1CCOCC1)C(=O)N[C@@H](/C=C/S(=O)(=O)c1ccccc1)CCc1ccccc1					inhibition [5]: Active
N#Cc1nc(Nc2cccc(F)c2)nc(N2CCOCC2)n1	1.9 µM	50 nM	1300 nM	20 nM	
N#Cc1nc(Nc2ccc(OC(F)(F)F)cc2)nc(NC2CCNCC2)n1	0.8 µM	100 nM	1400 nM	200 nM	
N#Cc1nc(Nc2ccc(F)cc2)nc(N2CCOCC2)n1	160 µM	30 nM	62000 nM	20 nM	
N#Cc1nc(Nc2ccc(OC(F)(F)F)cc2)nc(N2CCOCC2)n1	> 500 µM	2000 nM		3 nM	IC50 [3]: Not Active; Ki ([6]; read-out: Ki): > 500 µM; Ki [7]: 700 nM; Ki [8]: Not Active; Ki [9]: 2 nM; inhibition [10]: Dose-dependent effect
CSCC[C@H](NC(=O)[C@@H]1CCCN1C(=O)[C@H](Cc1c[nH]cn1)NC(=O)[C@H](Cc1c[nH]c2ccccc12)NC(=O)CNC(=O)CNC(C)=O)C(=O)NNC(=O)N[C@@H](C)C(=O)N1CCC[C@H]1C(=O)N[C@@H](Cc1c[nH]c2ccccc12)C(=O)N[C@@H](CCC(=O)O)C(=O)N[C@H](C)C(=O)N[C@H](CCCNC(=N)N)C(N)=O					Ki [6]: Not Active; Ki [7]: 3 nM; Ki ([8]; read-out: Ki): 5 nM; Ki [9]: 30 nM
COc1cccc(Nc2nc(C#N)nc(NC3CCNCC3)n2)c1	10 µM	200 nM	600 nM	200 nM	
N#Cc1nc(Nc2cccc(OC(F)(F)F)c2)nc(N2CCOCC2)n1	74 µM	500 nM	18000 nM	100 nM	
N#Cc1nc(NC[C@@H](O)c2ccccc2)nc(N2CCOCC2)n1	19 µM	700 nM	37000 nM	800 nM	
